Test results: ChEMBL document CHEMBL5030505, “Assessment of NR4A Ligands That Directly Bind and Modulate the Orphan Nuclear Receptor Nurr1” (J Med Chem, 2020)

molecular target: Nuclear receptor subfamily 4 group A member 2 (Homo sapiens) (UniProt P43354); assay: Modulation of full length human Nurr1 expressed in HEK293T cells co-transfected with RXRalpha and luciferase reporter plasmid harboring NurRE response element assessed as increase in luciferase activity incubated for 18 hrs by luciferase reporter-gene assay; assay type: cell-based; conditions: filed as modulator
Method in brief: (§1)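 Full-length Nurr1 plasmid, alone (2 μg) or 1 μg plus full-length RXRα (1 μg), cotransfected with 3xNBRE- or 3xNurRE-luciferase reporter (6 μg) using Lipofectamine 2000, 18 h. Cells replated at 10,000/well for 4 h. Four ligand concentrations, or vehicle (water, ethanol or DMSO), added in quadruplicate for 18 h. Luciferase read. Fold change vs vehicle, mean ± s.e.m., one-way ANOVA vs vehicle.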

Sequence of Nuclear receptor subfamily 4 group A member 2 (Homo sapiens) (P43354 whole entry): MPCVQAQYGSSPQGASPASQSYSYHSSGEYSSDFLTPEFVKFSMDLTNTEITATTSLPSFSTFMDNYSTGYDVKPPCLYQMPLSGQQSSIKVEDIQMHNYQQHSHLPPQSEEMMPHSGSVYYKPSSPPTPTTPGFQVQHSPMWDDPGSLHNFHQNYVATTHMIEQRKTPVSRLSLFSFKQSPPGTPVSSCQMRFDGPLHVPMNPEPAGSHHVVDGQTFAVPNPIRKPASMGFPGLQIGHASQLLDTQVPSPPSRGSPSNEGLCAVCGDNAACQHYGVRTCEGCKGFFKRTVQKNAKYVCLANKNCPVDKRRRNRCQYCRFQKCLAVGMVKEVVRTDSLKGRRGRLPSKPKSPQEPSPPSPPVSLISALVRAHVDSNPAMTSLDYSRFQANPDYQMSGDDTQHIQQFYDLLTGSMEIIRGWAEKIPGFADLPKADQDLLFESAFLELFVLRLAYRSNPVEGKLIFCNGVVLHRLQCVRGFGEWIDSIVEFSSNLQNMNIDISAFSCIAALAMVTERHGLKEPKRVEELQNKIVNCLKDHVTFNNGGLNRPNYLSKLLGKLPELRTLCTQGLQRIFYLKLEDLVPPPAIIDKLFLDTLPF

| Activity | Compound |
| --- | --- |
| Dose-Dependent Effect | CCCCCCCC(=O)c1c(O)cc(O)cc1CC(=O)OCC [CYTOSPORONE B] |

molecular target: Nuclear receptor subfamily 4 group A member 3 (Homo sapiens) (UniProt Q92570); assay: Modulation of full length human NOR1 expressed in SK-N-BE(2) cells co-transfected with RXRalpha and luciferase reporter plasmid harboring NBRE response element assessed as increase in luciferase activity incubated for 18 by luciferase reporter gene assay; assay type: cell-based; conditions: SKNBE2, filed as modulator, time 18.0 hrs
Method in brief: (§2)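 Cells seeded at 1.5 million per 10-cm dish. Next day they were transfected (Lipofectamine 2000) with full-length Nur77 or NOR-1 expression plasmid, either alone (2 μg) or 1 μg plus full-length RXRα (1 μg), and 3xNBRE- or 3xNurRE-luciferase reporter (6 μg), 18 h. Cells replated at 10,000/well, 4 h, then ligand dose response added in quadruplicate for 18 h. Luciferase luminescence read.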

Sequence of Nuclear receptor subfamily 4 group A member 3 (Homo sapiens) (Q92570 whole entry): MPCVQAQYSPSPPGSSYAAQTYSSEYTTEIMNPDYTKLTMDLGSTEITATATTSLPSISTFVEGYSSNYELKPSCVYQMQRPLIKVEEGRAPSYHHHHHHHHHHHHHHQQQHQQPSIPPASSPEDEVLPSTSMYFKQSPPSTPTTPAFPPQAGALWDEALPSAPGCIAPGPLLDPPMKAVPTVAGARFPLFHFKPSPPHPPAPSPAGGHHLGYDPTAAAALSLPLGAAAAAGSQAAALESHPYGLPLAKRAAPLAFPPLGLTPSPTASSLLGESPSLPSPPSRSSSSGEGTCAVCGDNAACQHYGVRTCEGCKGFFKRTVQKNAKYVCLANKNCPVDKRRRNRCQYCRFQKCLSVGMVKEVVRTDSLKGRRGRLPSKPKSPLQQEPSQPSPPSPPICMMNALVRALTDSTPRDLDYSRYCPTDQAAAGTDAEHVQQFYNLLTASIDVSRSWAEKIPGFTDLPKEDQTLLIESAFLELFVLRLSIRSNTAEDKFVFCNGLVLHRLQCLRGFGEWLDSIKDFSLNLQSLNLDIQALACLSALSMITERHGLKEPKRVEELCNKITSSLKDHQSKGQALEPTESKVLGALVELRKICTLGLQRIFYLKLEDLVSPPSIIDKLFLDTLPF

| Activity | Compound |
| --- | --- |
| Dose-Dependent Effect | CCCCCCCC(=O)c1c(O)cc(O)cc1CC(=O)OCC [CYTOSPORONE B] |

molecular target: Nuclear receptor subfamily 4 group A member 2 (Homo sapiens) (UniProt P43354); assay: Modulation of full length human Nurr1 expressed in HEK293T cells co-transfected with luciferase reporter plasmid harboring NBRE response element assessed as increase in luciferase activity incubated for 18 hrs by luciferase reporter-gene assay; assay type: cell-based; conditions: filed as modulator; method in brief: as §1

| Activity | Compound |
| --- | --- |
| Dose-Dependent Effect | CCCCCCCC(=O)c1c(O)cc(O)cc1CC(=O)OCC [CYTOSPORONE B] |

molecular target: Nuclear receptor subfamily 4immunitygroup A member 1 (Homo sapiens) (UniProt P22736); assay: Modulation of full length human Nur77 expressed in PC12 cells co-transfected with luciferase reporter plasmid harboring NurRE response element assessed as increase in luciferase activity incubated for 18 by luciferase reporter gene assay; assay type: cell-based; conditions: PC-12, filed as modulator, time 18.0 hrs; method in brief: as §2
Sequence (P22736 whole entry): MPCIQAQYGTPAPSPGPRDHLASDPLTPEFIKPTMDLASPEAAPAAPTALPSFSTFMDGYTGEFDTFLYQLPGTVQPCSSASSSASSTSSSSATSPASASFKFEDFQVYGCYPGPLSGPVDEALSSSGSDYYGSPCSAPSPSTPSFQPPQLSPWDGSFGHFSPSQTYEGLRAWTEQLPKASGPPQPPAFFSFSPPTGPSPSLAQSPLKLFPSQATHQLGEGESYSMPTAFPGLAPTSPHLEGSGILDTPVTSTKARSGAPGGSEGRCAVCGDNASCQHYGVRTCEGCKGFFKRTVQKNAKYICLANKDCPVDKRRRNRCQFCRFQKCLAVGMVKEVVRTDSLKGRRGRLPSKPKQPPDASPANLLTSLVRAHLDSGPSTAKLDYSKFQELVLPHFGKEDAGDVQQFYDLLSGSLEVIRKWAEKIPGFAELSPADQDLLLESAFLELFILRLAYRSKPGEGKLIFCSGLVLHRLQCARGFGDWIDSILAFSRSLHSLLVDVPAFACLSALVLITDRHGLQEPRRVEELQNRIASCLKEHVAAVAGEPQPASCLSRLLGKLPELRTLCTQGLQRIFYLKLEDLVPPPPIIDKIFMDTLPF

| Activity | Compound |
| --- | --- |
| Dose-Dependent Effect | CCCCCCCC(=O)c1c(O)cc(O)cc1CC(=O)OCC [CYTOSPORONE B] |

molecular target: Nuclear receptor subfamily 4 group A member 2 (Homo sapiens) (UniProt P43354); assay: Modulation of full length human Nurr1 expressed in HEK293T cells co-transfected with luciferase reporter plasmid harboring NurRE response element assessed as increase in luciferase activity incubated for 18 hrs by luciferase reporter-gene assay; assay type: cell-based; conditions: filed as modulator; method in brief: as §1

| Activity | Compound |
| --- | --- |
| Dose-Dependent Effect | CCCCCCCC(=O)c1c(O)cc(O)cc1CC(=O)OCC [CYTOSPORONE B] |

molecular target: Nuclear receptor subfamily 4 group A member 3 (Homo sapiens) (UniProt Q92570); assay: Modulation of full length human NOR1 expressed in HEK293T cells co-transfected with RXRalpha luciferase reporter plasmid harboring NurRE response element assessed as increase in luciferase activity incubated for 18 hrs by luciferase reporter gene assay; assay type: cell-based; conditions: filed as modulator
Method in brief: (§3)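 Full-length NOR-1 plasmid was transfected via Lipofectamine 2000, either alone (2 μg) or at 1 μg with full-length RXRα (1 μg). It was paired with a 3xNBRE or 3xNurRE luciferase reporter (6 μg), 8 μg total DNA, for 18 h. Cells were replated at 10,000/well for 4 h, then given a full ligand dose response or vehicle in quadruplicate for 18 h. Luciferase was read; no EC50/IC50 was fitted.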

| Activity | Compound |
| --- | --- |
| Dose-Dependent Effect | CCCCCCCC(=O)c1c(O)cc(O)cc1CC(=O)OCC [CYTOSPORONE B] |

molecular target: Nuclear receptor subfamily 4 group A member 3 (Homo sapiens) (UniProt Q92570); assay: Modulation of full length human NOR1 expressed in PC12 cells co-transfected with RXRalpha and luciferase reporter plasmid harboring NBRE response element assessed as increase in luciferase activity incubated for 18 by luciferase reporter gene assay; assay type: cell-based; conditions: PC-12, filed as modulator, time 18.0 hrs; method in brief: as §3

| Activity | Compound |
| --- | --- |
| Dose-Dependent Effect | CCCCCCCC(=O)c1c(O)cc(O)cc1CC(=O)OCC [CYTOSPORONE B] |

molecular target: Nuclear receptor subfamily 4immunitygroup A member 1 (Homo sapiens) (UniProt P22736); assay: Modulation of full length human Nur77 expressed in SK-N-BE(2) cells co-transfected with RXRalpha and luciferase reporter plasmid harboring NBRE response element assessed as increase in luciferase activity incubated for 18 by luciferase reporter gene assay; assay type: cell-based; conditions: SKNBE2, filed as modulator, time 18.0 hrs; method in brief: as §2

| Activity | Compound |
| --- | --- |
| Dose-Dependent Effect | CCCCCCCC(=O)c1c(O)cc(O)cc1CC(=O)OCC [CYTOSPORONE B] |

molecular target: Nuclear receptor subfamily 4immunitygroup A member 1 (Homo sapiens) (UniProt P22736); assay: Modulation of full length human Nur77 expressed in PC12 cells co-transfected with RXRalpha and luciferase reporter plasmid harboring NurRE response element assessed as increase in luciferase activity incubated for 18 by luciferase reporter gene assay; assay type: cell-based; conditions: PC-12, filed as modulator, time 18.0 hrs; method in brief: as §2

| Activity | Compound |
| --- | --- |
| Dose-Dependent Effect | CCCCCCCC(=O)c1c(O)cc(O)cc1CC(=O)OCC [CYTOSPORONE B] |

molecular target: Nuclear receptor subfamily 4 group A member 2 (Homo sapiens) (UniProt P43354); assay: Modulation of full length human Nurr1 expressed in SKNBE(2) cells co-transfected with RXRalpha and luciferase reporter plasmid harboring NBRE response element assessed as increase in luciferase activity incubated for 18 hrs by luciferase reporter-gene assay; assay type: cell-based; conditions: SKNBE2, filed as modulator
Method in brief: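 SK-N-BE(2)-C cells were kept in 1:1 EMEM/F12 with 10% FBS at 37°C and 5% CO2. They were cotransfected with full-length Nurr1 (1 μg), full-length RXRα (1 μg) and 3xNBRE- or 3xNurRE-luc reporter (6 μg) for 18 h, replated at 10,000 cells/well for 4 h, and then treated with ligand or vehicle in quadruplicate for 18 h. The readout was luciferase luminescence as fold over vehicle, reported as mean ± s.e.m. (n=4) from 2 independent experiments, one-way ANOVA.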

| Activity | Compound |
| --- | --- |
| Dose-Dependent Effect | CCCCCCCC(=O)c1c(O)cc(O)cc1CC(=O)OCC [CYTOSPORONE B] |

molecular target: Nuclear receptor subfamily 4immunitygroup A member 1 (Homo sapiens) (UniProt P22736); assay: Modulation of full length human Nur77 expressed in HEK293 cells co-transfected with RXRalpha and luciferase reporter plasmid harboring NurRE response element assessed as increase in luciferase activity incubated for 18 hrs by luciferase reporter gene assay; assay type: cell-based; conditions: filed as modulator; method in brief: as §2

| Activity | Compound |
| --- | --- |
| Dose-Dependent Effect | CCCCCCCC(=O)c1c(O)cc(O)cc1CC(=O)OCC [CYTOSPORONE B] |

molecular target: Nuclear receptor subfamily 4 group A member 3 (Homo sapiens) (UniProt Q92570); assay: Modulation of full length human NOR1 expressed in SK-N-BE(2) cells co-transfected with RXRalpha and luciferase reporter plasmid harboring NurRE response element assessed as increase in luciferase activity incubated for 18 by luciferase reporter gene assay; assay type: cell-based; conditions: SKNBE2, filed as modulator, time 18.0 hrs; method in brief: as §2

| Activity | Compound |
| --- | --- |
| Dose-Dependent Effect | CCCCCCCC(=O)c1c(O)cc(O)cc1CC(=O)OCC [CYTOSPORONE B] |

molecular target: Nuclear receptor subfamily 4immunitygroup A member 1 (Homo sapiens) (UniProt P22736); assay: Modulation of full length human Nur77 expressed in SK-N-BE(2) cells co-transfected with luciferase reporter plasmid harboring NurRE response element assessed as increase in luciferase activity incubated for 18 by luciferase reporter gene assay; assay type: cell-based; conditions: SKNBE2, filed as modulator, time 18.0 hrs; method in brief: as §2

| Activity | Compound |
| --- | --- |
| Dose-Dependent Effect | CCCCCCCC(=O)c1c(O)cc(O)cc1CC(=O)OCC [CYTOSPORONE B] |

molecular target: Nuclear receptor subfamily 4immunitygroup A member 1 (Homo sapiens) (UniProt P22736); assay: Modulation of full length human Nur77 expressed in HEK293 cells co-transfected with luciferase reporter plasmid harboring NurRE response element assessed as increase in luciferase activity incubated for 18 hrs by luciferase reporter gene assay; assay type: cell-based; conditions: filed as modulator; method in brief: as §2

| Activity | Compound |
| --- | --- |
| Dose-Dependent Effect | CCCCCCCC(=O)c1c(O)cc(O)cc1CC(=O)OCC [CYTOSPORONE B] |

molecular target: Nuclear receptor subfamily 4 group A member 2 (Homo sapiens) (UniProt P43354); assay: Modulation of full length human Nurr1 expressed in SKNBE(2) cells co-transfected with luciferase reporter plasmid harboring NBRE response element assessed as increase in luciferase activity incubated for 18 hrs by luciferase reporter-gene assay; assay type: cell-based; conditions: SKNBE2, filed as modulator
Method in brief: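 Transfection of SK-N-BE(2)-C cells (1:1 EMEM/F12, 10% FBS, 37°C, 5% CO2) used full-length Nurr1 alone (2 μg, no RXRα) with 3xNBRE- or 3xNurRE-luciferase reporter (6 μg) for 18 h. Cells were replated at 10,000/well for 4 h, then exposed to ligand or vehicle in quadruplicate for 18 h. Luminescence was expressed as fold over vehicle, as mean ± s.e.m. (n=4) from 2 independent experiments, one-way ANOVA against vehicle.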

| Activity | Compound |
| --- | --- |
| Dose-Dependent Effect | CCCCCCCC(=O)c1c(O)cc(O)cc1CC(=O)OCC [CYTOSPORONE B] |

molecular target: Nuclear receptor subfamily 4immunitygroup A member 1 (Homo sapiens) (UniProt P22736); assay: Modulation of full length human Nur77 expressed in SK-N-BE(2) cells co-transfected with RXRalpha and luciferase reporter plasmid harboring NurRE response element assessed as increase in luciferase activity incubated for 18 by luciferase reporter gene assay; assay type: cell-based; conditions: SKNBE2, filed as modulator, time 18.0 hrs; method in brief: as §2

| Activity | Compound |
| --- | --- |
| Dose-Dependent Effect | CCCCCCCC(=O)c1c(O)cc(O)cc1CC(=O)OCC [CYTOSPORONE B] |

molecular target: Nuclear receptor subfamily 4immunitygroup A member 1 (Homo sapiens) (UniProt P22736); assay: Modulation of full length human Nur77 expressed in PC12 cells co-transfected with RXRalpha and luciferase reporter plasmid harboring NBRE response element assessed as increase in luciferase activity incubated for 18 by luciferase reporter gene assay; assay type: cell-based; conditions: PC-12, filed as modulator, time 18.0 hrs; method in brief: as §2

| Activity | Compound |
| --- | --- |
| Dose-Dependent Effect | CCCCCCCC(=O)c1c(O)cc(O)cc1CC(=O)OCC [CYTOSPORONE B] |

molecular target: Nuclear receptor subfamily 4 group A member 3 (Homo sapiens) (UniProt Q92570); assay: Modulation of full length human NOR1 expressed in PC12 cells co-transfected with luciferase reporter plasmid harboring NBRE response element assessed as increase in luciferase activity incubated for 18 by luciferase reporter gene assay; assay type: cell-based; conditions: PC-12, filed as modulator, time 18.0 hrs; method in brief: as §3

| Activity | Compound |
| --- | --- |
| Dose-Dependent Effect | CCCCCCCC(=O)c1c(O)cc(O)cc1CC(=O)OCC [CYTOSPORONE B] |

molecular target: Nuclear receptor subfamily 4 group A member 3 (Homo sapiens) (UniProt Q92570); assay: Modulation of full length human NOR1 expressed in PC12 cells co-transfected with RXRalpha and luciferase reporter plasmid harboring NurRE response element assessed as increase in luciferase activity incubated for 18 by luciferase reporter gene assay; assay type: cell-based; conditions: PC-12, filed as modulator, time 18.0 hrs; method in brief: as §3

| Activity | Compound |
| --- | --- |
| Dose-Dependent Effect | CCCCCCCC(=O)c1c(O)cc(O)cc1CC(=O)OCC [CYTOSPORONE B] |
